Results: ChEMBL document CHEMBL2010761, “NO-SSRIs: Nitric Oxide Chimera Drugs Incorporating a Selective Serotonin Reuptake Inhibitor” (ACS Med Chem Lett, 2011)
Activity calls are given as the source filed them. The rule behind the calls is not given here.

How the values were obtained:
Mus musculus [1] = assay: Antiamnesic activity in scopolamine-induced C57BL/6 mouse assessed as aversive memory measuring increase in latency to enter dark area at 1.54 mg/kg, ip administered 20 mins prior training measured after 48 hrs by step-through passive avoidance task analysis relative to control; type: functional, organism-based; set-up: dose 1.54 mg/kg
Method in brief: (§1)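 Mice trained 2 h after habituation. Scopolamine 1 mg/kg in saline given ip 30 min before training, test drug in 25% DMSO given ip 20 min before training. Footshock 0.6 mA for 2 s on entering the dark compartment, with the door closing. Latency to enter the dark chamber recorded 48 h after training, drug-free. N = 9–11. Means and SEMs; ANOVA with Tukey post hoc test.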

[2] = biological target: Sodium-dependent serotonin transporter (Homo sapiens) (UniProt P31645); assay: Inhibition of human SERT-mediated serotonin reuptake in HEK293 cells at 100 nM relative to fluoxetine; type: cell-based
Sodium-dependent serotonin transporter (Homo sapiens), sequence (P31645 whole entry, looked up): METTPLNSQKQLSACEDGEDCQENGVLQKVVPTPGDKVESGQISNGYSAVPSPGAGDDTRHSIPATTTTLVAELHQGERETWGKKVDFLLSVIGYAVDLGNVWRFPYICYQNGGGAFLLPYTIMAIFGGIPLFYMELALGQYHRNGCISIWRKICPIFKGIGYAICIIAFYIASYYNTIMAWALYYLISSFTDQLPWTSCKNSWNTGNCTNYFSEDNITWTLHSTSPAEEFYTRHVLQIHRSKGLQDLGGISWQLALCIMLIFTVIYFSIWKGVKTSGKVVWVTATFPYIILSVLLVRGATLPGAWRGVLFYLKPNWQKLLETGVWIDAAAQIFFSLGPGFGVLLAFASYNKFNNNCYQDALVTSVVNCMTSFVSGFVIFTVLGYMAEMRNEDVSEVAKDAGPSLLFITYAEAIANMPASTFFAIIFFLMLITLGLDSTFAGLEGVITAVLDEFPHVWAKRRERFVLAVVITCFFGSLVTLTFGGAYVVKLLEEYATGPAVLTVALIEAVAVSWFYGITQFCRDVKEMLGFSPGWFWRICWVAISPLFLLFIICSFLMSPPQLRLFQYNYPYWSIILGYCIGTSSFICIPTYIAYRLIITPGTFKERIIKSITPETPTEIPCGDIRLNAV
Method in brief: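 HEK-293 cells stably transfected with human SERT cDNA were used to measure serotonin reuptake with test compounds at 100 nM. […] Means ± SEM from three separate experiments.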

Rattus norvegicus [3] = assay: Antidepressant activity in Sprague-Dawley rat assessed as increase in swimming time at 10 mg/kg, ip administered 1, 5 and 24 hrs prior test by forced swimming task analysis relative to control; type: functional, organism-based; set-up: dose 10 mg/kg
Method in brief: (§2)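 Male Sprague-Dawley rats, 200–250 g, given a 15 min pre-swim in the water tank 24 h before testing. Drug or vehicle given ip at 24, 5 and 1 h before the test. The 5 min test was scored in 60 blocks of 5 s for struggle, swimming and immobility. Means and SEMs; ANOVA with Tukey post hoc test.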

Mus musculus [4] = assay: Antiamnesic activity in scopolamine-induced C57BL/6 mouse assessed as aversive memory measuring increase in latency to enter dark area at 1 mg/kg, ip administered 20 mins prior training measured after 48 hrs by step-through passive avoidance task analysis relative to control; type: functional, organism-based; set-up: dose 1 mg/kg; method in brief: as §1
Rattus norvegicus [5] = assay: Antidepressant activity in Sprague-Dawley rat assessed as decrease in immobility time at 10 mg/kg, ip administered 1, 5 and 24 hrs prior test by forced swimming task analysis relative to control; type: functional, organism-based; set-up: dose 10 mg/kg; method in brief: as §2
Rattus norvegicus [6] = assay: Antidepressant activity in Sprague-Dawley rat assessed as change in struggle time at 10 mg/kg, ip administered 1, 5 and 24 hrs prior test by forced swimming task analysis relative to control; type: functional, organism-based; set-up: dose 10 mg/kg; method in brief: as §2
Brain [7] = assay: Prodrug activation in mouse brain assessed as formation of fluoxetine at 15 mg/kg, ip after 20 mins by LC-MS/MS analysis; type: organism-based; set-up: dose 15 mg/kg, route intraperitoneal; settings: in vivo
Mus musculus [8] = assay: Antiamnesic activity in scopolamine-induced C57BL/6 mouse assessed as aversive memory measuring increase in latency to enter dark area at 2.05 mg/kg, ip administered 20 mins prior training measured after 48 hrs by step-through passive avoidance task analysis relative to control; type: functional, organism-based; set-up: dose 2.05 mg/kg
Method in brief: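 Mice received scopolamine (1 mg/kg in physiological saline, ip) 30 min before training, and test drug in 25% DMSO ip 20 min before training. Training came 2 h after habituation: the animal was placed in the lit compartment, and entry to the dark side triggered door closure and a 0.6 mA, 2 s footshock. Latency to enter the dark chamber was retested 48 h later with no drug. N = 9–11; means ± SEM; ANOVA with Tukey's post hoc test.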

Rattus norvegicus [9] = assay: Antidepressant activity in Sprague-Dawley rat assessed as increase in swimming time at 26.5 mg/kg, ip administered 1, 5 and 24 hrs prior test by forced swimming task analysis relative to control; type: functional, organism-based; set-up: dose 26.5 mg/kg
Method in brief: (§3)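 Drug was given ip at 24, 5 and 1 h before the 5 min test, which was scored in 60 blocks of 5 s for struggle, swimming and immobility durations. Comparison was against vehicle by ANOVA with Tukey's post hoc test; means ± SEM.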

Plasma [10] = assay: Prodrug activation in mouse plasma assessed as formation of fluoxetine at 15 mg/kg, ip after 120 mins by LC-MS/MS analysis; type: organism-based; set-up: dose 15 mg/kg, route intraperitoneal; settings: in vivo, 2 h
[11] = Prodrug activation in PBS assessed as production of NO at 500 uM after 30 mins by chemiluminescence assay; settings: buffer, 0.5 h
Method in brief: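 Compound (500 μM) was mixed with glutathione-containing PBS in a sealed vessel. NO in the headspace was measured by chemiluminescence after 30 min.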

[12] = Prodrug activation in PBS at pH 7 assessed as hydrolysis of compound to fluoxetine at 200 uM by HPLC-UV analysis; settings: buffer, pH 7, 200 µM
Plasma [13] = assay: Prodrug activation in mouse plasma assessed as formation of fluoxetine at 15 mg/kg, ip after 20 mins by LC-MS/MS analysis; type: organism-based; set-up: dose 15 mg/kg, route intraperitoneal; settings: in vivo
[14] = Prodrug activation in PBS at pH 7 to 8 assessed as hydrolysis of compound to fluoxetine at 200 uM after 7 hrs by HPLC-UV analysis; settings: buffer, pH 7, 7 h
[15] = Prodrug activation in PBS at pH 7.4 assessed as hydrolysis of compound to fluoxetine at 200 uM by HPLC-UV analysis; settings: buffer, pH 7.4, 200 µM
[16] = Half life in PBS at pH 7 to 8 assessed as hydrolysis of compound to fluoxetine at 200 uM by HPLC-UV analysis; type: physicochemical
Rattus norvegicus [17] = assay: Antidepressant activity in Sprague-Dawley rat assessed as change in struggle time at 26.5 mg/kg, ip administered 1, 5 and 24 hrs prior test by forced swimming task analysis relative to control; type: functional, organism-based; set-up: dose 26.5 mg/kg; method in brief: as §3
Brain [18] = assay: Prodrug activation in mouse brain assessed as formation of fluoxetine at 15 mg/kg, ip after 120 mins by LC-MS/MS analysis; type: organism-based; set-up: dose 15 mg/kg, route intraperitoneal; settings: in vivo, 2 h
Rattus norvegicus [19] = assay: Antidepressant activity in Sprague-Dawley rat assessed as decrease in immobility time at 26.5 mg/kg, ip administered 1, 5 and 24 hrs prior test by forced swimming task analysis relative to control; type: functional, organism-based; set-up: dose 26.5 mg/kg; method in brief: as §3
[20] = Prodrug activation in PBS at pH 8 assessed as hydrolysis of compound to fluoxetine at 200 uM by HPLC-UV analysis; settings: buffer, pH 8, 200 µM

Compound: CNCCC(Oc1ccc(C(F)(F)F)cc1)c1ccccc1 (stereo unspecified)
- Activity (Mus musculus [1]): inactive

Compound: O=C(SCCO[N+](=O)[O-])N1CC[C@@H](c2ccc(F)cc2)[C@H](COc2ccc3c(c2)OCO3)C1
- Efficacy [2]: < 15%

Compound: Cc1ncsc1CCO[N+](=O)[O-]
- Activity (Rattus norvegicus [3]): Active
- Activity (Mus musculus [4]): Active
- Activity (Rattus norvegicus [5]): Active
- Activity (Rattus norvegicus [6]): Active

Compound: CN(CCC(Oc1ccc(C(F)(F)F)cc1)c1ccccc1)C(=O)SCCO[N+](=O)[O-] (stereo unspecified)
- Drug metabolism (Brain [7]): Active
- Activity (Mus musculus [8]): Active
- Activity (Rattus norvegicus [9]): Active
- Drug metabolism (Plasma [10]): Active
- Drug metabolism [11]: 8.9 nM
- Drug metabolism [12]: Active
- Drug metabolism (Plasma [13]): Active
- Drug metabolism [14]: Active
- Drug metabolism [15]: Active
- half-life at 200 µM [16]: 1.67 h
- Activity (Rattus norvegicus [17]): Active
- Drug metabolism (Brain [18]): Active
- Activity (Rattus norvegicus [19]): Active
- Drug metabolism [20]: Active
- Efficacy [2]: < 15%
